# Source: PubChem (several laboratories)
# LMPTP inh – LMPTP phosphatase inhibitors, primary screen, biochemical, fluorescence intensity, uHTS; Low molecular weight phosphotyrosine protein phosphatase (Homo sapiens), P24666; recombinant LMPTP-A, OMFP fluorogenic substrate; inhibition, % at 20 µM; 0.22% of 360,000 active; AID 651560, 2012;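 active = compounds that cut the enzyme signal by at least half of the control window in the single-dose screen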;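 also: plate controls were DMSO wells with enzyme plus substrate for no effect and substrate without enzyme for full effect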
#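 Assay system: LMPTP-A phosphatase enzyme | Input: 0.625 nM enzyme | Also added: Fluorogenic phosphatase substrate OMFP at 400 µM final | Compound dosing: One test concentration per compound, 20 µM, with 3% DMSO overall | Schedule: 50 min enzyme reaction at room temperature, protected from light | Signal: Fluorescence intensity | Benchmarks: no-enzyme and uninhibited controls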
# DNMT1 inh – human DNMT1 methyltransferase inhibitors, primary screen, biochemical, molecular beacon, fluorescence, HinP1I cleavage, uHTS; 0.83% of 360,000 active; inhibition (reported as % activation of signal), % at 10 µM; in the data active = inhibition above about 50%
# STEP block – STEP phosphatase inhibitors, primary screen, biochemical, fluorescence intensity, uHTS; 0.25% of 360,000 active; recombinant STEP, OMFP fluorogenic substrate; inhibition, % at 20 µM;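 active = inhibition at 20 µM, scaled per plate between control wells, above about 37%, limit read from the data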;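 also: 0% = DMSO with enzyme and substrate and 100% = substrate only without enzyme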
#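 System: isolated STEP enzyme; schedule: 20 min enzyme reaction at room temperature, protected from light; medium: Bis-Tris buffer pH 6.0, 2.5 mM DTT, 0.005% Tween 20; signal: fluorescence, 480/540 nm; dosing: single compound dose of 20 µM, 1% DMSO final; also added: OMFP substrate, 25 µM final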
# Scp1 inh – Scp-1 phosphatase inhibitors, primary screen, biochemical, colorimetric, uHTS. Carboxy-terminal domain RNA polymerase II polypeptide A small phosphatase 1 (Homo …. Recombinant Scp1, phosphopeptide, malachite green phosphate absorbance. inhibition, % at 20 µM. 0.88% of 340,000 active. AID 493091, 2011;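 active = inhibition above about 50% at 20 µM, limit read from the data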;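 also: plate controls were DMSO wells with enzyme for no effect and wells lacking enzyme for full effect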
#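 Assay system: SCP-1 catalytic fragment, aa 76-261 | Buffer or medium: Tris acetate buffer pH 5.5 with MgCl2 and Tween-20 | Compound: One concentration, 20 µM, with 1.0% DMSO | Also added: Phospho 17-mer peptide substrate | Signal: Absorbance at 630 nm | Incubation: 45 min enzyme reaction at room temperature | Measure: % inhibition of SCP-1 phosphate liberation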
# GRK2 aptamer HTS – compounds blocking aptamer binding on GRK2 – biochemical, human GRK2, bead flow cytometry, HTS, primary screen; Beta-adrenergic receptor kinase 1 (Homo sapiens), P25098; FAM-aptamer displacement from GRK2; inhibition of aptamer binding, % at 10 µM; 0.59% of 330,000 active;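 active = inhibition of aptamer binding above 40%, roughly 3 SD of noise, on plates passing a quality check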;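 also: median bead fluorescence of bound FAM aptamer so fluorescent compounds give negative values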
# Target sequence (P25098 whole entry, looked up): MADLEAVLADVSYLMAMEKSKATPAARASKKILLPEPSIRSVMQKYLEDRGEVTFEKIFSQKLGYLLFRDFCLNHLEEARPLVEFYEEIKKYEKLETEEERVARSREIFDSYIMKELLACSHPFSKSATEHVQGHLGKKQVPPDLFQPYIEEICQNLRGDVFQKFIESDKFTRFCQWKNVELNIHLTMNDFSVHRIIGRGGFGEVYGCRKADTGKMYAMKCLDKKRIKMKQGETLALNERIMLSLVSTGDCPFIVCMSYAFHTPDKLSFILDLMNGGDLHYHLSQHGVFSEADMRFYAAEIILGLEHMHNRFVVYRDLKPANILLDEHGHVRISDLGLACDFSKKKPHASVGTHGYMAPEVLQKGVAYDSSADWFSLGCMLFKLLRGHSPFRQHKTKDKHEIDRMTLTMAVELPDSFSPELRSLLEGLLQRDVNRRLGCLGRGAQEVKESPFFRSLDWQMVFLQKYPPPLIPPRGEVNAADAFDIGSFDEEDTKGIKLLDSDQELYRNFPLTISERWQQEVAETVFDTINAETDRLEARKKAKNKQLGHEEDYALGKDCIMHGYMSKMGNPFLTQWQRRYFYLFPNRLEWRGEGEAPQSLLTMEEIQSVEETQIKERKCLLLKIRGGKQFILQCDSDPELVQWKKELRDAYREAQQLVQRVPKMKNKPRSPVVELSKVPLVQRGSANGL
# SUMO1-SIM PPI – modulators of SUMO1 protein-protein interactions, primary screen, biochemical, uHTS; SUMO1 binding to a labelled peptide, TR-FRET, 1 h; inhibition, % at 20 µM; 0.33% of 360,000 active; Small ubiquitin-related modifier 1 (Homo sapiens), P63165; AID 602429, 2012; in the data active = inhibition above about 37%
# Scp1 confirm – Scp-1 phosphatase inhibitors, retest, confirmation, biochemical, colorimetric, single concentration. shares compounds with Scp1 inh. recombinant SCP-1 catalytic domain, phosphate release, malachite green absorbance. AID 540281, 2011. 61% of 2,500 active. inhibition, % at 20 µM;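 active = inhibition of at least 30% at 20 µM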;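 also: plate controls were DMSO with enzyme for no effect and buffer wells lacking enzyme for full effect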
# MG interference – colorimetric readout interference by compounds, confirmation, artefact control for Scp-1 inhibitor project, biochemical, single concentration; shares compounds with Scp1 inh; Colorimetric interference counterscreen, malachite green absorbance 630 nm; apparent inhibition (interference), % at 20 µM; 2,500 tested, under 10 active;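 active = inhibition of at least 30% at 20 µM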;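 also: compounds added after enzyme reaction finished so only phosphate colour detection is probed; plate controls were DMSO wells with completed Scp-1 reaction for no effect and substrate wells lacking enzyme for full effect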
# Scp-1 Tm shift – Scp-1 binding by thermal shift, confirmation, orthogonal assay for Scp-1 inhibitor project, biophysical, differential scanning fluorimetry | 25% of 1,500 active | thermal shift relative to vanadate control, % at 40 µM | AID 540329, 2011 | shares compounds with Scp1 inh | Recombinant SCP1, Sypro Orange thermal shift Tm;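 active = substances whose mean melting-temperature shift, as a percentage of the reference inhibitor's shift, reaches about 5.3%, limit read from the data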;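 also: 0% = Tm of DMSO wells and 100% = Tm with sodium orthovanadate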
# DNMT1 interf DR – spectral interference with molecular beacon fluorescence, dose response, artefact control for DNMT1 inhibitor project, biochemical, fluorescent molecular beacon; 200 tested, under 10 active; shares compounds with DNMT1 inh; spectral interference counter-screen; IC50, µM
# DNMT1 confirm – DNMT1 methyltransferase inhibitor retest, confirmation, biochemical, molecular beacon, fluorescence, single concentration | DNMT1 molecular beacon HinP1I cleavage | AID 602385, 2012 | shares compounds with DNMT1 inh | 8% of 2,300 active | inhibition, % at 10 µM;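 active = average inhibition of at least 30% in the single-concentration confirmation test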
# Beacon interf – beacon fluorescence artifact counter-screen. 1% of 2,300 active. shares compounds with DNMT1 inh. activation (fluorescence interference), % at 10 µM. AID 602387. DNMT1 molecular beacon spectral interference counterscreen, fluorescence 485/520;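 active = activation of at least 30% at 10 µM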;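 also: DNMT1 catalytic domain with a HinP1I cleavage step and a FAM/dabcyl DNA beacon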
# STEP conf – STEP phosphatase inhibitor hit confirmation, biochemical, fluorescence intensity, single concentration; shares compounds with STEP block; recombinant STEP, OMFP fluorogenic substrate; inhibition, % at 20 µM; 32% of 520 active; AID 623866, 2012;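 also: 0% = enzyme with substrate plus DMSO and 100% = substrate without enzyme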
# Active calls of the source: *; x = no result given. Sampled rows, rich in hits. Any-hit rate of the full collection: about 2.1%. Unless noted, no rule for the calls is given here.
SMILES,LMPTP inh,DNMT1 inh,STEP block,Scp1 inh,GRK2 aptamer HTS,SUMO1-SIM PPI,DNMT1 confirm,Beacon interf,others
O=C1NC(=O)C(=Cc2ccc(SC3CCCCC3)o2)C(=O)N1,5,86*,1,53*,4,9,10,0,Scp1 confirm=75*;MG interference=-9;Scp-1 Tm shift=-7
O=C1C=C2c3ccccc3CC(C(=O)O)C2CC1 (configuration not stated),0,-4,3,x,x,-6,x,x,
Cc1ccc2c(c1Cl)NC(C(=O)O)C1CC(Sc3ccccc3[N+](=O)[O-])C(Cl)C21 (configuration not stated),42,71*,5,60*,7,30,22,1,Scp1 confirm=65*;MG interference=-16;Scp-1 Tm shift=18*
COc1ccc(CN2C(=O)NC(=O)/C(=C/c3ccoc3)C2=O)cc1,24,101*,68*,72*,4,32,11,-1,Scp1 confirm=71*;MG interference=-13;Scp-1 Tm shift=1
Cc1cccc(N2C(=O)/C(=C/c3ccc(N4CCN(C)CC4)o3)C(=O)NC2=S)c1C,-3,11,0,-1,11,-83,x,x,
CCN(CC)P(=O)(NC(=O)C(Cl)(Cl)Cl)N(CC)CC.[Cl-].[Cl-].[Cl-].[Nd+3],44,27,87*,101*,26,107*,x,x,Scp1 confirm=70*;MG interference=-17;Scp-1 Tm shift=-8;STEP conf=25*
Cc1cc(C)cc(N2C(=O)NC(=O)/C(=C\C=C\c3ccco3)C2=O)c1,2,74*,2,4,21,4,2,-3,
CCCCN1C(=O)/C(=C/c2ccc(N(C)C)cc2)C(=O)N(Cc2ccco2)C1=O,3,80*,-4,22,0,7,1,-1,
COc1ccc(-n2nnnc2C(c2cccs2)N2CCC(n3c(=O)[nH]c4ccccc43)CC2)cc1 (configuration not stated),4,-11,-6,x,x,3,x,x,
Cc1cccc(N2C(=O)NC(=O)/C(=C\c3cc(C)n(-c4sc5c(c4C#N)CCCC5)c3C)C2=O)c1C,3,71*,3,-7,5,54*,15,-3,
N/C(=N\N=C/c1ccc(-c2ccc(O)c(C(=O)O)c2)o1)N[N+](=O)[O-],30,88*,71*,80*,23,27,96*,-4,DNMT1 interf DR=>99
C=C(C)CC1(CC)C(=O)NC(=S)NC1=O,-2,3,-4,-4,x,2,x,x,
CCOC(=O)[C@]12Cc3cc4ccccc4cc3[C@H]1N(Cc1ccccc1)C(=O)c1ccccc12,6,x,x,x,x,4,x,x,
Cc1ccc(S(=O)(=O)N2Cc3cc(N4CCOCC4)ccc3-n3nncc3C2)cc1,-1,10,3,x,x,0,x,x,
CC[N+](C)(CC)CCCCOc1ccc2c(c1)C(=O)c1cc(OCCCC[N+](C)(CC)CC)ccc1-2,3,54*,2,103*,2,-48,39*,-7,Scp1 confirm=62*;MG interference=-2;Scp-1 Tm shift=1;DNMT1 interf DR=>99
CC(=O)N1CCCSC1=Nc1ccccc1,-2,2,0,-7,2,4,x,x,
CCCCCC(=O)N[C@@H](c1ccccc1)[C@@H](O)C(=O)O[C@H]1C[C@@]2(O)[C@@H](OC(=O)c3ccccc3)C3[C@](C)(C(=O)[C@H](O)C(=C1C)C2(C)C)[C@@H](OC1OCC(O)C(O)C1O)C[C@H]1OC[C@@]31OC(C)=O (some centres not stated),0,-1,-1,-13,0,25,x,x,Scp1 confirm=-14;MG interference=-8
Cc1cc(/C=C2\C(=O)NC(=O)N(c3ccccc3F)C2=O)c(C)n1-c1cc(C(=O)O)cc(C(=O)O)c1,1,87*,42*,55*,36,13,27,1,Scp1 confirm=32*;MG interference=-15;Scp-1 Tm shift=9.9*;DNMT1 interf DR=>99
CCCCN1C(=O)/C(=C/C=C/c2ccco2)C(=O)NC1=S,6,107*,15,74*,x,24,23,-3,DNMT1 interf DR=>99
CC(C)c1ccc(N2C(=O)NC(=O)/C(=C/C=C/c3ccco3)C2=O)cc1,0,86*,4,2,8,12,10,5,
CCOC(=O)[C@]12Cc3cc(OC)ccc3[C@H]1N(CCC(=O)OC)C(=O)c1cc(OC)ccc12,0,x,x,x,x,5,x,x,
CCOC(=O)[C@]12Cc3cc(Cl)ccc3[C@H]1N(C(C)C)C(=O)c1ccccc12,0,x,x,x,x,9,x,x,
Cc1ccc(N2C(=O)NC(=O)/C(=C/c3ccoc3)C2=O)cc1,56*,93*,95*,84*,x,102*,64*,-5,DNMT1 interf DR=>99
[N-]=[N+]=NC1C[C@H](n2ccc(=O)[nH]c2=O)O[C@@H]1CO (some centres not stated),-1,1,2,-6,4,-3,x,x,
O=C1NC(=O)N(Cc2ccco2)C(=O)/C1=C/c1cccn1CCOc1ccccc1Cl,3,69*,0,6,1,20,22,0,
